# Laboratory results reported in paper PMC9271465 (ESMO Open, 2022).
# What was measured:
# wild-type EGFR = wild-type EGFR (Homo sapiens, UniProt P00533); experiment: kinase inhibition, wild-type EGFR; type: biochemical; details: read-out: IC50 against wild-type EGFR; kinase level; unpublished data
# [1] = preclinical tolerability in animals; type: in vivo; details: preclinical studies; unpublished data
# EGFR T790M-mutated NSCLC = experiment: phase I dose-escalation: efficacy; type: in vivo, patients; details: FAS
# Summary of the method: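 Adults with T790M+ NSCLC (ARMS-confirmed) progressing on prior EGFR-TKIs; 3+3 escalation. Oral tablet, empty stomach: single dose day 1, then after 7 days continuous dosing in 21-day cycles (25–300 mg/day) until progression. CT/MRI brain, CT neck/chest/abdomen, bone scan every eight cycles; assessed at baseline, cycles 2, 4, 6, then every 2 cycles. RECIST v1.1 best overall response; disease control confirmed by imaging every 6 weeks.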
# Sequence of wild-type EGFR (P00533 25-1210): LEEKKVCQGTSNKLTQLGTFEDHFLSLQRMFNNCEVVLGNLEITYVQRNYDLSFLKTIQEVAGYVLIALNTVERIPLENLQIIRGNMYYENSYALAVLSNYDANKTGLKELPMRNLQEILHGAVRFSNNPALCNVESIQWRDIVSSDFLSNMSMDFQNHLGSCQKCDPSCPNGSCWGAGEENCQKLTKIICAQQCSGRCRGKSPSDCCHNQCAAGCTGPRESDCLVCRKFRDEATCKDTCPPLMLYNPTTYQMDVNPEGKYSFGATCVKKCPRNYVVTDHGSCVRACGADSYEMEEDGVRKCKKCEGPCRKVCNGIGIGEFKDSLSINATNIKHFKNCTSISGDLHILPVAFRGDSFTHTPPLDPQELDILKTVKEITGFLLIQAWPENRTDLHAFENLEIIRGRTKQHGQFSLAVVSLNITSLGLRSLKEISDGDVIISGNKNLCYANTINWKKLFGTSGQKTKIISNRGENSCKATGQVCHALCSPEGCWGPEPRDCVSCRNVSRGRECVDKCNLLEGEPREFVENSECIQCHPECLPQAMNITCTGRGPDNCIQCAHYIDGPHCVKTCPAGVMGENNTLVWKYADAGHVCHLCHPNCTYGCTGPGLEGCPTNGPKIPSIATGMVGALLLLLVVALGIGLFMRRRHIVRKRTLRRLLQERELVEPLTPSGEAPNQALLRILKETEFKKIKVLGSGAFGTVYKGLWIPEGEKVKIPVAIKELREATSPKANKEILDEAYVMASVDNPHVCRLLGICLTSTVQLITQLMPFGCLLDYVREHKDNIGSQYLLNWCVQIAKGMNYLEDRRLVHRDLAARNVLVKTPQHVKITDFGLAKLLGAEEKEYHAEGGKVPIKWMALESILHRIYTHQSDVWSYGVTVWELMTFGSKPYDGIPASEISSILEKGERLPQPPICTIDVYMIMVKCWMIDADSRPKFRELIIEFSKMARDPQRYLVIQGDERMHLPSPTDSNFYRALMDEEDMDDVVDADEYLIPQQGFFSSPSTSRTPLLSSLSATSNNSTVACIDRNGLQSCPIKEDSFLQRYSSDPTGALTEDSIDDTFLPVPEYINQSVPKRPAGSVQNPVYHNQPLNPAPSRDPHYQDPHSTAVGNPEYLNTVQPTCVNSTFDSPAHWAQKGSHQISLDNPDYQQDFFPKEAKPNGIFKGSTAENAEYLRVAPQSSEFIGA
compound,measurement,setting,value
C=CC(=O)Nc1cc(Nc2ncc(Cl)c(Nc3ccccc3C(=O)C(=O)N(C)C)n2)c(OC)cc1N1CCN(C)CC1 [BPI-15086],IC50,wild-type EGFR,503 nM
same,tolerability in animals,[1],well tolerated
same,Best overall response: Complete response,EGFR T790M-mutated NSCLC; 25 mg/day (n = 1),0 n (%)
same,Best overall response: Not evaluable,EGFR T790M-mutated NSCLC; 25 mg/day (n = 1),0 n (%)
same,Best overall response: Partial response,EGFR T790M-mutated NSCLC; 25 mg/day (n = 1),0 n (%)
same,Best overall response: Progressive disease,EGFR T790M-mutated NSCLC; 25 mg/day (n = 1),1 (100.0) n (%)
same,Best overall response: Stable disease,EGFR T790M-mutated NSCLC; 25 mg/day (n = 1),0 n (%)
same,"PFS, median (95% CI)",EGFR T790M-mutated NSCLC; 25 mg/day (n = 1),1.5 (NE-NE) months
same,Best overall response: Complete response,EGFR T790M-mutated NSCLC; 50 mg/day (n = 3),0 n (%)
same,Best overall response: Not evaluable,EGFR T790M-mutated NSCLC; 50 mg/day (n = 3),0 n (%)
same,Best overall response: Partial response,EGFR T790M-mutated NSCLC; 50 mg/day (n = 3),0 n (%)
same,Best overall response: Progressive disease,EGFR T790M-mutated NSCLC; 50 mg/day (n = 3),1 (33.3) n (%)
same,Best overall response: Stable disease,EGFR T790M-mutated NSCLC; 50 mg/day (n = 3),2 (66.7) n (%)
same,"OS, median (95% CI)",EGFR T790M-mutated NSCLC; 50 mg/day (n = 3),15.0 (8.4-15.0) months
same,"PFS, median (95% CI)",EGFR T790M-mutated NSCLC; 50 mg/day (n = 3),4.3 (1.6-5.8) months
same,Best overall response: Complete response,EGFR T790M-mutated NSCLC; 100 mg/day (n = 3),0 n (%)
same,Best overall response: Not evaluable,EGFR T790M-mutated NSCLC; 100 mg/day (n = 3),0 n (%)
same,Best overall response: Partial response,EGFR T790M-mutated NSCLC; 100 mg/day (n = 3),1 (33.3) n (%)
same,Best overall response: Progressive disease,EGFR T790M-mutated NSCLC; 100 mg/day (n = 3),2 (66.7) n (%)
same,Best overall response: Stable disease,EGFR T790M-mutated NSCLC; 100 mg/day (n = 3),0 n (%)
same,"DOR, median (95% CI)",EGFR T790M-mutated NSCLC; 100 mg/day (n = 3),9.7 (NE-NE) months
same,"OS, median (95% CI)",EGFR T790M-mutated NSCLC; 100 mg/day (n = 3),16.1 (NE-NE) months
same,"PFS, median (95% CI)",EGFR T790M-mutated NSCLC; 100 mg/day (n = 3),1.6 (1.5-12.6) months
same,Best overall response: Complete response,EGFR T790M-mutated NSCLC; 200 mg/day (n = 7),0 n (%)
same,Best overall response: Not evaluable,EGFR T790M-mutated NSCLC; 200 mg/day (n = 7),1 (14.3) n (%)
same,Best overall response: Partial response,EGFR T790M-mutated NSCLC; 200 mg/day (n = 7),2 (28.6) n (%)
same,Best overall response: Progressive disease,EGFR T790M-mutated NSCLC; 200 mg/day (n = 7),3 (42.9) n (%)
same,Best overall response: Stable disease,EGFR T790M-mutated NSCLC; 200 mg/day (n = 7),1 (14.3) n (%)
same,"DOR, median (95% CI)",EGFR T790M-mutated NSCLC; 200 mg/day (n = 7),6.7 (3.7-9.8) months
same,"PFS, median (95% CI)",EGFR T790M-mutated NSCLC; 200 mg/day (n = 7),3.0 (1.6-11.3) months
same,Best overall response: Complete response,EGFR T790M-mutated NSCLC; 300 mg/day (n = 3),0 n (%)
same,Best overall response: Not evaluable,EGFR T790M-mutated NSCLC; 300 mg/day (n = 3),1 (33.3) n (%)
same,Best overall response: Partial response,EGFR T790M-mutated NSCLC; 300 mg/day (n = 3),0 n (%)
same,Best overall response: Progressive disease,EGFR T790M-mutated NSCLC; 300 mg/day (n = 3),0 n (%)
same,Best overall response: Stable disease,EGFR T790M-mutated NSCLC; 300 mg/day (n = 3),2 (66.7) n (%)
same,"OS, median (95% CI)",EGFR T790M-mutated NSCLC; 300 mg/day (n = 3),9.2 (NE-NE) months
same,"PD, patients",EGFR T790M-mutated NSCLC; 25-mg/day,100%
same,"PR, patients","EGFR T790M-mutated NSCLC; 25-mg/day, 50-mg/day, and 300-mg/day groups",none of the patients
same,"PD, patients",EGFR T790M-mutated NSCLC; 50-mg/day,33.3%
same,DCR,"EGFR T790M-mutated NSCLC; 50-mg/day, 2/3 patients",66.7%
same,"PD, patients",EGFR T790M-mutated NSCLC; 100-mg/day,66.7%
same,"PR, patients",EGFR T790M-mutated NSCLC; 100-mg/day,33.3%
same,DCR,"EGFR T790M-mutated NSCLC; 100-mg/day, 1/3 patients",33.3%
same,"PD, patients",EGFR T790M-mutated NSCLC; 200-mg/day,42.9%
same,"PR, patients",EGFR T790M-mutated NSCLC; 200-mg/day,28.6%
same,DCR,"EGFR T790M-mutated NSCLC; 200-mg/day, 3/7 patients",42.9%
same,DCR,"EGFR T790M-mutated NSCLC; 300-mg/day, 2/3 patients",66.7%
same,Best overall response: Complete response,EGFR T790M-mutated NSCLC; All (n = 17),0 n (%)
same,Best overall response: Not evaluable,EGFR T790M-mutated NSCLC; All (n = 17),2 (11.8) n (%)
same,Best overall response: Partial response,EGFR T790M-mutated NSCLC; All (n = 17),3 (17.6) n (%)
same,Best overall response: Progressive disease,EGFR T790M-mutated NSCLC; All (n = 17),7 (41.2) n (%)
same,Best overall response: Stable disease,EGFR T790M-mutated NSCLC; All (n = 17),5 (29.4) n (%)
same,"DOR, median (95% CI)",EGFR T790M-mutated NSCLC; All (n = 17),9.7 (3.7-9.8) months
same,"OS, median (95% CI)",EGFR T790M-mutated NSCLC; All (n = 17),15.0 (8.4-16.1) months
same,"PFS, median (95% CI)",EGFR T790M-mutated NSCLC; All (n = 17),1.6 (1.6-5.3) months
same,"CR, patients",EGFR T790M-mutated NSCLC; all 17 patients,No patients showed CR
same,DCR,EGFR T790M-mutated NSCLC; all 17 patients,47.1%
same,ORR,EGFR T790M-mutated NSCLC; all 17 patients,17.6%
same,"PD, patients",EGFR T790M-mutated NSCLC; all 17 patients,41.2%
same,"confirmed PR, patients",EGFR T790M-mutated NSCLC; all 17 patients,17.6%
same,"could not be assessed for response, patients",EGFR T790M-mutated NSCLC; all 17 patients,11.8%
same,response,EGFR T790M-mutated NSCLC; one patient of the 25-mg/day dose group,no response was observed
same,"PD, patients",EGFR T790M-mutated NSCLC; three patients in the 300-mg/day group,None
